Measurements from ChEMBL document CHEMBL4680269, “N-benzylpiperidinol derivatives as novel USP7 inhibitors: Structure-activity relationships and X-ray crystallographic studies” (Eur J Med Chem, 2020).
Calls of active or inactive are those of the source. No cut-off for these calls is given here.

How the values were obtained:
[1] = target: Ubiquitin carboxyl-terminal hydrolase isozyme L1 (Homo sapiens) (UniProt P09936); test: Inhibition of UCH-L1 (unknown origin) at 20 uM
[2] = target: T1, Ubiquitin carboxyl-terminal hydrolase isozyme L5 (Homo sapiens) (UniProt Q9Y5K5); test: Inhibition of UCH-L5 (unknown origin) at 20 uM
T1 sequence (whole entry): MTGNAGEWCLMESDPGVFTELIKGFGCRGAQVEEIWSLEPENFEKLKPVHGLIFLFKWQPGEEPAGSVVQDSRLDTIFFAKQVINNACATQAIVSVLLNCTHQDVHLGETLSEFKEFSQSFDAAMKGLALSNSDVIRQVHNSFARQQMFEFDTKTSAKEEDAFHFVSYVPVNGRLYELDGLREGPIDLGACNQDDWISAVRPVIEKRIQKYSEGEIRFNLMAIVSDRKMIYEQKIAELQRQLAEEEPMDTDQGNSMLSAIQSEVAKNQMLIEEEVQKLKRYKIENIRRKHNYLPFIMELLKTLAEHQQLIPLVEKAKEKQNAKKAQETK

[3] = target: Ubiquitin carboxyl-terminal hydrolase 11 (Homo sapiens) (UniProt P51784); test: Inhibition of USP11 (unknown origin) at 20 uM
Chain of Ubiquitin carboxyl-terminal hydrolase 11 (Homo sapiens) (P51784 whole entry): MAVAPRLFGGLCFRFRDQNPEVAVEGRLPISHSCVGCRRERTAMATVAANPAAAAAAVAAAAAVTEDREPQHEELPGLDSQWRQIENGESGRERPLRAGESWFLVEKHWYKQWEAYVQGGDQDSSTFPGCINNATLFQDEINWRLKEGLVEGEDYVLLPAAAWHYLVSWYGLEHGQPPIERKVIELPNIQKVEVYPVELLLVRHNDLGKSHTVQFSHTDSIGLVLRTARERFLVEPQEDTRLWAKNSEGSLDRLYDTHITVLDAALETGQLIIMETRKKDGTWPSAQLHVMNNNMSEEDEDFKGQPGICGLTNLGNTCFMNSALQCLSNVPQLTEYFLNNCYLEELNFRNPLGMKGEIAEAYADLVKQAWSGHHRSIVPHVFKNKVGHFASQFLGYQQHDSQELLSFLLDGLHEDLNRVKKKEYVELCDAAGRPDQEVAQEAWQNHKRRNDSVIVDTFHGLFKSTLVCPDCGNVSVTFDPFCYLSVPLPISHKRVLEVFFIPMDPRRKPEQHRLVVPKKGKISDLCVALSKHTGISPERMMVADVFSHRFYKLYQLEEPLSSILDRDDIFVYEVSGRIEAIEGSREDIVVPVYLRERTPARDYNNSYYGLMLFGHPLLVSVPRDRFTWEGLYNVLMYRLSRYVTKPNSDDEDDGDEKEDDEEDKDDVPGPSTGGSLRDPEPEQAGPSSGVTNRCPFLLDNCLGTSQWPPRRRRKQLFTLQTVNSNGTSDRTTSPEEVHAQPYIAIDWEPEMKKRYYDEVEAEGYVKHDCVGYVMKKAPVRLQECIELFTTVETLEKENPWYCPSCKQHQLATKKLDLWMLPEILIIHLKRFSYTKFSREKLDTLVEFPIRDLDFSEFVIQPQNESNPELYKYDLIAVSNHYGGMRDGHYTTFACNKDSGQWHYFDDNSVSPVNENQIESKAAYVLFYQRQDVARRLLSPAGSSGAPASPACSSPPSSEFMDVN

[4] = target: T2, Ubiquitin carboxyl-terminal hydrolase 2 (Homo sapiens) (UniProt O75604); test: Inhibition of USP2 (unknown origin) at 20 uM
T2 sequence (whole entry): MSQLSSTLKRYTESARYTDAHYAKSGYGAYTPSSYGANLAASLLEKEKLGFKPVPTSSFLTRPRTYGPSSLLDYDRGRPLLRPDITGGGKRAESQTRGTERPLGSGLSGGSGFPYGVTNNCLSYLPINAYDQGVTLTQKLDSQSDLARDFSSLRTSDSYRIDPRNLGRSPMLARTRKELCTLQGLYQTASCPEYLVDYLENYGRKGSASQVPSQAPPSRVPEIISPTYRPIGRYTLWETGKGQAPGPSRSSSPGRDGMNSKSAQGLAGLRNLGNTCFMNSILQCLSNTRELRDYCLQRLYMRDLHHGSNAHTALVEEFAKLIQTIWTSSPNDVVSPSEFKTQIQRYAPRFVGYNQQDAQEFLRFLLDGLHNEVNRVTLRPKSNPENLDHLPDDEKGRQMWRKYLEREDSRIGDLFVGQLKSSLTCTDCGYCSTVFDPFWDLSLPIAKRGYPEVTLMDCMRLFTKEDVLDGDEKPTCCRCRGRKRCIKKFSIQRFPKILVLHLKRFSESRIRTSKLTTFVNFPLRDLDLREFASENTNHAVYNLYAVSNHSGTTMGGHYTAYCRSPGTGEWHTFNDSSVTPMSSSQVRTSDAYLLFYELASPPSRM

[5] = target: T3, Ubiquitin carboxyl-terminal hydrolase 25 (Homo sapiens) (UniProt Q9UHP3); test: Inhibition of USP25 (unknown origin) at 20 uM
T3 sequence (whole entry): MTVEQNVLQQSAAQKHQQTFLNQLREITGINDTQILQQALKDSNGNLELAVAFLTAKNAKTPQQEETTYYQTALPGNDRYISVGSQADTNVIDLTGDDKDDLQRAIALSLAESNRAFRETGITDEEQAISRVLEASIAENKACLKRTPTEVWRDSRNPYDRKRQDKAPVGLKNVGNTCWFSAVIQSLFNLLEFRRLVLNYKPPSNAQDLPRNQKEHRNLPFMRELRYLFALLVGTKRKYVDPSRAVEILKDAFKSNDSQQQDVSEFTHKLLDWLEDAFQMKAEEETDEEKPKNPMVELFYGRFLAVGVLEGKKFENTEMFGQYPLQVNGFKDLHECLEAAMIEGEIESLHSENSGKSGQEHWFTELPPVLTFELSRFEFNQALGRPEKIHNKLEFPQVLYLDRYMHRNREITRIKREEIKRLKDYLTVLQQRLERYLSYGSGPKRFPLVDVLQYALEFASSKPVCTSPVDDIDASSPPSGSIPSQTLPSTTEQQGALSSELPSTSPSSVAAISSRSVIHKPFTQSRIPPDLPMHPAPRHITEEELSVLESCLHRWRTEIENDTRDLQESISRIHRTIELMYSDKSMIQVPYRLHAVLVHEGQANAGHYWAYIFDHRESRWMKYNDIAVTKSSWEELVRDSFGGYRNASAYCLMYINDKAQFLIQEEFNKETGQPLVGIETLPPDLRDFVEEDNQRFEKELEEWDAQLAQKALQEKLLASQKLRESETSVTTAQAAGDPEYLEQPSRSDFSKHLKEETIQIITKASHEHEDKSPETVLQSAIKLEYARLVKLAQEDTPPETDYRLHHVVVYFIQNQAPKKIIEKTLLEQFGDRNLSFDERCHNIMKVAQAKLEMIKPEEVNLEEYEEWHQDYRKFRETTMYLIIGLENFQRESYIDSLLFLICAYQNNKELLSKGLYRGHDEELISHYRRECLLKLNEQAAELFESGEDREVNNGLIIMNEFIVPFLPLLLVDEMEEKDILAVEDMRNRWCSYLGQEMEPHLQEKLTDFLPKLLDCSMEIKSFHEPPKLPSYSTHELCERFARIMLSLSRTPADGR

[6] = target: T4, Ubiquitin carboxyl-terminal hydrolase 28 (Homo sapiens) (UniProt Q96RU2); test: Inhibition of USP28 (unknown origin) at 20 uM
T4 sequence (whole entry): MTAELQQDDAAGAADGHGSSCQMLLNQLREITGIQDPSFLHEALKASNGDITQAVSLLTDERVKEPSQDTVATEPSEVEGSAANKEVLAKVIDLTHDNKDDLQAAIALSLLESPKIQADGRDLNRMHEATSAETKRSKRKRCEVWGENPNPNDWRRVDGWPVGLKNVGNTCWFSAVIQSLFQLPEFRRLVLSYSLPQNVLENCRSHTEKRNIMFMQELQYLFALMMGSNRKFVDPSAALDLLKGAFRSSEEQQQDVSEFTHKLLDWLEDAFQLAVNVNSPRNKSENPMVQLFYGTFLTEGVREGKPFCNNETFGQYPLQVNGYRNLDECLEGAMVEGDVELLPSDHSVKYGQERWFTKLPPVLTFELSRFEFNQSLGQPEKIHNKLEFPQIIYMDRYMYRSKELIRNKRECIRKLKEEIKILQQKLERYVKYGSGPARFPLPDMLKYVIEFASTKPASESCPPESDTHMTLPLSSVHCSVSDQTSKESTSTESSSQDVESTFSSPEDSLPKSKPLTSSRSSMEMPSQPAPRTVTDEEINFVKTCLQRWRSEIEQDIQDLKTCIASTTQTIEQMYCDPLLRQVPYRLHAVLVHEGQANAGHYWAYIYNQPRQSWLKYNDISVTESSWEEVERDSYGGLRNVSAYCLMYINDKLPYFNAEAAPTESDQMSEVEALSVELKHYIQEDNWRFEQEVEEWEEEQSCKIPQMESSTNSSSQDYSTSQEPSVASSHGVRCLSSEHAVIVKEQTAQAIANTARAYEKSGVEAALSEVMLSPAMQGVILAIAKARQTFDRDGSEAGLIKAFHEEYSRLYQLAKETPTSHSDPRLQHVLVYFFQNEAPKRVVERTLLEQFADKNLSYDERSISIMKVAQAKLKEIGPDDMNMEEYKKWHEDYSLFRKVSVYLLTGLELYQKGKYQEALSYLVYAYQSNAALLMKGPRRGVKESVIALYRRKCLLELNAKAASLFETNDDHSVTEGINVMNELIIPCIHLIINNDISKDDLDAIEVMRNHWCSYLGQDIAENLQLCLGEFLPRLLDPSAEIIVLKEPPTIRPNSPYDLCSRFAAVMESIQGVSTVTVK

LNCaP = test: Antiproliferative activity against human LNCaP cells assessed as reduction in cell viability incubated for 6 days by cell-titer glo assay; assay type: functional, cell-based; conditions: 144 h
Summary of the method: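 LNCaP seeded at 2500 cells/well in 96-well plates, treated 24 h later with a range of compound concentrations for 6 days. Viability by CellTiter-Glo; IC50 from curve fitting.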

RS4-11 = test: Antiproliferative activity against human RS4-11 cells assessed as reduction in cell viability incubated for 3 days by cell-titer glo assay; assay type: functional, cell-based; conditions: RS4-11, 72 h
Summary of the method: (§1)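 Cells seeded in 96-well plates (RS4;11 5000 cells/well; HCT-116, Huh7, K562, NB4 2000 cells/well), dosed after 24 h with a range of compound concentrations for 3 days. Viability read by CellTiter-Glo luminescence; IC50 from curve fitting.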

HCT-116 = test: Antiproliferative activity against human HCT-116 cells assessed as reduction in cell viability incubated for 3 days by cell-titer glo assay; assay type: functional, cell-based; conditions: HCT-116, 72 h; summary of the method: as §1
NB-4 = test: Antiproliferative activity against human NB-4 cells assessed as reduction in cell viability incubated for 3 days by cell-titer glo assay; assay type: functional, cell-based; conditions: NB-4, 72 h; summary of the method: as §1
[7] = Antiproliferative activity against human K562 cells assessed as reduction in cell viability incubated for 3 days by cell-titer glo assay; assay type: functional, cell-based; conditions: K562, 72 h; summary of the method: as §1
Huh-7 = test: Antiproliferative activity against human HuH-7 cells assessed as reduction in cell viability incubated for 3 days by cell-titer glo assay; assay type: functional, cell-based; conditions: Huh-7, 72 h; summary of the method: as §1

Chain of Ubiquitin carboxyl-terminal hydrolase isozyme L1 (Homo sapiens) (P09936 whole entry, looked up): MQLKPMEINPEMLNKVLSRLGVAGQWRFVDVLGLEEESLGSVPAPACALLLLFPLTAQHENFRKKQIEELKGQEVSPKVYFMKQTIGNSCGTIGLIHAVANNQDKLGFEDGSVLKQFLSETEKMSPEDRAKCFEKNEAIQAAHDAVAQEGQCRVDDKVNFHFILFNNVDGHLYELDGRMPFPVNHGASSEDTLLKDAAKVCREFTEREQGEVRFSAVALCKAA

## C[C@H](CC(=O)N1CCC(O)(Cn2cnc3c(-c4ccc(CN)cc4)n(C)nc3c2=O)CC1)c1ccccc1
[1]
  inhibition: inactive
[2]
  inhibition: inactive
[3]
  inhibition: inactive
[4]
  inhibition: inactive
[5]
  inhibition: inactive
[6]
  inhibition: inactive
LNCaP
  IC50: 0.0201 µM
RS4-11
  IC50: 0.0069 µM
HCT-116
  IC50: > 50 µM
NB-4
  IC50: > 50 µM
[7]
  IC50: 24.1 µM
Huh-7
  IC50: 10.7 µM
